Experimental data taken from ChEMBL document CHEMBL3045565, “Microwave synthesis, characterization and bio-efficacy evaluation of novel chalcone based 6-carbethoxy-2-cyclohexen-1-one and 2H-indazol-3-ol derivatives” (Eur J Med Chem, 2013).
Values after ≈ are worked out from the molar mass of the structure shown.

How the values were obtained:
Assay type in all cases: functional
[1] = test system: Radical scavenging activity; experiment: Antioxidant activity assessed as DPPH free radical scavenging activity at 80 ug/mL after 20 min by UV-Vis spectrophotometric analysis
Outline: (§1)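 DPPH radical scavenging: samples were held at room temperature for 20 min in the dark, and absorbance was read at 517 nm. The control contained DMSO without compound, and methanol was used for baseline correction. Scavenging percentage was calculated from the absorbances.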

[2] = test system: Radical scavenging activity; experiment: Antioxidant activity assessed as DPPH free radical scavenging activity at 40 ug/mL after 20 min by UV-Vis spectrophotometric analysis; outline: as §1
[3] = test system: Staphylococcus aureus; experiment: Antibacterial activity against Staphylococcus aureus MTCC 3160 assessed as growth inhibition at 100 ug/disk after 24 hr by disk diffusion method; settings: MTCC 3160, 24 h, read-out: DIZ
Outline: (§2)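 Disk diffusion on nutrient agar. Strains kept on NA slants at 37 °C and subcultured in nutrient broth before testing. A log-phase culture was spread on solidified medium, and sterile disks were loaded with compound from DMSO stock. DMSO served as control, with commercial antibiotics for reference. Plates ran 24 h at 37 °C, and inhibition zones (mm) were read in quadruplicate.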

[4] = test system: Radical scavenging activity; experiment: Antioxidant activity assessed as DPPH free radical scavenging activity at 400 ug/mL after 20 min by UV-Vis spectrophotometric analysis; outline: as §1
[5] = test system: Radical scavenging activity; experiment: Antioxidant activity assessed as DPPH free radical scavenging activity at 200 ug/mL after 20 min by UV-Vis spectrophotometric analysis; outline: as §1
[6] = test system: Rhizoctonia solani; experiment: Antifungal activity against Rhizoctonia solani ITCC 5563 by food poisoning method
Outline: (§3)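 Poisoned food technique on PDA at several concentrations. A 5 mm mycelial plug from the growing edge of a 2-week-old colony was placed inoculum-side down at the plate centre. Plates incubated at 27 °C until control growth was nearly complete. Colony diameter measured, percent inhibition calculated against control, LC50 derived. Four replicates per treatment.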

[7] = test system: Xanthomonas oryzae; experiment: Antibacterial activity against Xanthomonas oryzae ITCC B-47 assessed as as growth inhibition at 100 ug/disk after 24 hr by disk diffusion method; settings: ITCC B-47, 24 h, read-out: DIZ
[8] = test system: Pseudomonas aeruginosa; experiment: Antibacterial activity against Pseudomonas aeruginosa MTCC 2581 assessed as growth inhibition at 100 ug/disk after 24 hr by disk diffusion method; settings: MTCC 2581, 24 h, read-out: DIZ; outline: as §2
[9] = test system: Radical scavenging activity; experiment: Antioxidant activity assessed as DPPH free radical scavenging activity at 10 ug/mL after 20 min by UV-Vis spectrophotometric analysis; outline: as §1
[10] = test system: Radical scavenging activity; experiment: Antioxidant activity assessed as DPPH free radical scavenging activity at 60 ug/mL after 20 min by UV-Vis spectrophotometric analysis; outline: as §1
[11] = test system: Radical scavenging activity; experiment: Antioxidant activity assessed as DPPH free radical scavenging activity at 500 ug/mL after 20 min by UV-Vis spectrophotometric analysis; outline: as §1
[12] = test system: Klebsiella pneumoniae; experiment: Antibacterial activity against Klebsiella pneumoniae MTCC 7028 assessed as growth inhibition at 100 ug/disk after 24 hr by disk diffusion method; settings: MTCC 7028, 24 h, read-out: DIZ; outline: as §2
[13] = test system: Athelia rolfsii; experiment: Antifungal activity against Athelia rolfsii ITCC 6181 by food poisoning method; settings: Agroathelia rolfsii; outline: as §3
[14] = test system: Dickeya chrysanthemi; experiment: Antibacterial activity against Erwinia chrysanthemi ITCC B-40 assessed as as growth inhibition at 100 ug/disk after 24 hr by disk diffusion method; settings: ITCC B-40, 24 h, read-out: DIZ; outline: as §2
[15] = test system: Radical scavenging activity; experiment: Antioxidant activity assessed as DPPH free radical scavenging activity at 100 ug/mL after 20 min by UV-Vis spectrophotometric analysis; outline: as §1
[16] = test system: Radical scavenging activity; experiment: Antioxidant activity assessed as DPPH free radical scavenging activity after 20 min by UV-Vis spectrophotometric analysis; set-up: concentration or dose not given beside the values; outline: as §1
[17] = test system: Bacillus thuringiensis; experiment: Antibacterial activity against Bacillus thuringiensis MTCC 6941 assessed as growth inhibition at 100 ug/disk after 24 hr by disk diffusion method; settings: MTCC 6941, 24 h, read-out: DIZ; outline: as §2
[18] = test system: Bacillus pumilus; experiment: Antibacterial activity against Bacillus pumilus MTCC 2466 assessed as growth inhibition at 100 ug/disk after 24 hr by disk diffusion method; settings: MTCC 2466, 24 h, read-out: DIZ; outline: as §2
[19] = test system: Radical scavenging activity; experiment: Antioxidant activity assessed as DPPH free radical scavenging activity at 300 ug/mL after 20 min by UV-Vis spectrophotometric analysis; outline: as §1
[20] = test system: Radical scavenging activity; experiment: Antioxidant activity assessed as DPPH free radical scavenging activity at 20 ug/mL after 20 min by UV-Vis spectrophotometric analysis; outline: as §1

| Structure (SMILES) | Activity [1] | Activity [2] | zone of inhibition at 100 µg/disc [3] | Activity [4] | Activity [5] | LC50 [6] | zone of inhibition at 100 µg/disc [7] | zone of inhibition at 100 µg/disc [8] | Activity [9] | Activity [10] | Activity [11] | zone of inhibition at 100 µg/disc [12] | LC50 [13] | zone of inhibition at 100 µg/disc [14] | Activity [15] | Activity [16] | IC50 [16] | zone of inhibition at 100 µg/disc [17] | zone of inhibition at 100 µg/disc [18] | Activity [19] | other results |
| --- | --- | --- | --- | --- | --- | --- | --- | --- | --- | --- | --- | --- | --- | --- | --- | --- | --- | --- | --- | --- | --- |
| COc1ccc(C2CC(c3ccc(Cl)cc3)=Cc3n[nH]c(O)c32)cc1 (stereo unspecified) | 86.4% | 43.2% | 0 mm | 89.8% | 91.2% | 587 µg/mL (≈ 1660 µM) | 0 mm | 0 mm | 13.9% | 68.7% | 90% | 0 mm | 941 µg/mL (≈ 2670 µM) | 0 mm | 89.9% | 43.2% | 42.34 µg/mL (≈ 120 µM) | 0 mm | 0 mm | 89.7% | Activity [20]: 21.7% |
| Cc1ccc(C2=Cc3n[nH]c(O)c3C(c3ccc(C)cc3)C2)cc1 (stereo unspecified) | 34.9% | 18.2% | 5 mm | 84.8% | 68.1% | 814 µg/mL (≈ 2570 µM) | 0 mm | 10 mm | 3.4% | 31.5% | 85.2% | 0 mm | 876 µg/mL (≈ 2770 µM) | 0 mm | 40.3% | 18.1% | 123.54 µg/mL (≈ 390 µM) | 0 mm | 0 mm | 80.5% | Activity [20]: 4.4% |
| COc1ccc(C2CC(c3ccc(Cl)c(Cl)c3)=Cc3n[nH]c(O)c32)cc1 (stereo unspecified) | 90.4% | 48.6% | 0 mm | 91.3% | 91.5% | 776 µg/mL (≈ 2000 µM) | 0 mm | 0 mm | 17.6% | 86.1% | 91.3% | 0 mm | 1030 µg/mL (≈ 2660 µM) | 0 mm | 91.1% | 48.5% | 40.98 µg/mL (≈ 106 µM) | 0 mm | 0 mm | 90.7% | Activity [20]: 31% |
| Cc1ccc(C2CC(c3ccccc3)=Cc3n[nH]c(O)c32)cc1 (stereo unspecified) | 36.4% | 18.2% | 5 mm | 85.7% | 69.9% | 745 µg/mL (≈ 2460 µM) | 0 mm | 10 mm | 9.2% | 35.1% | 85.7% | 0 mm | 922 µg/mL (≈ 3050 µM) | 0 mm | 41.2% | 18.2% | 106.62 µg/mL (≈ 353 µM) | 0 mm | 0 mm | 81.8% | Activity [20]: 14.5% |
| COc1cc(C2CC(c3ccccc3)=Cc3n[nH]c(O)c32)cc(OC)c1OC (stereo unspecified) | 90.7% | 67.1% | 0 mm | 90.5% | 92.3% | 917 µg/mL (≈ 2420 µM) | 0 mm | 0 mm | 18.1% | 86.4% | 90.8% | 0 mm | 1020 µg/mL (≈ 2710 µM) | 0 mm | 91.8% | 67.1% | 22.28 µg/mL (≈ 58.9 µM) | 0 mm | 0 mm | 91.2% | Activity [20]: 31.5% |
| COc1ccc(C2CC(c3ccccc3)=Cc3n[nH]c(O)c32)cc1OC (stereo unspecified) | 90.9% | 69.9% | 0 mm | 90.5% | 91.9% | 696 µg/mL (≈ 2000 µM) | 0 mm | 5 mm | 18.1% | 87.6% | 90.8% | 0 mm | 817 µg/mL (≈ 2340 µM) | 0 mm | 91.8% | 69.9% | 21.98 µg/mL (≈ 63.1 µM) | 0 mm | 0 mm | 91.9% | Activity [20]: 30.2% |
| O=[N+]([O-])c1cccc(C2CC(c3ccc(F)cc3)=Cc3n[nH]c(O)c32)c1 (stereo unspecified) | 90.1% | 67.9% | 0 mm | 90.9% | 92.3% | 528 µg/mL (≈ 1500 µM) | 0 mm | 0 mm | 22.6% | 86.4% | 91.1% | 0 mm | 796 µg/mL (≈ 2270 µM) | 0 mm | 90.8% | 67.9% | 19.81 µg/mL (≈ 56.4 µM) | 0 mm | 0 mm | 90.5% | Activity [20]: 35.9% |
| O=[N+]([O-])c1ccc(C2=Cc3n[nH]c(O)c3C(c3ccc4c(c3)OCO4)C2)cc1 (stereo unspecified) | 44.5% | 19.8% | 0 mm | 87.3% | 83.4% | 931 µg/mL (≈ 2470 µM) | 0 mm | 0 mm | 5.3% | 38.4% | 87.3% | 0 mm | 963 µg/mL (≈ 2550 µM) | 0 mm | 50.7% | 19.8% | 95.82 µg/mL (≈ 254 µM) | 0 mm | 0 mm | 87.9% | Activity [20]: 5.8% |
| COc1ccc(C2CC(c3ccc(OC)c(OC)c3)=Cc3n[nH]c(O)c32)cc1 (stereo unspecified) | 31.1% | 12.8% | 0 mm | 82.6% | 58.8% | 611 µg/mL (≈ 1610 µM) | 0 mm | 0 mm | 3.5% | 26.3% | 82.6% | 0 mm | 894 µg/mL (≈ 2360 µM) | 0 mm | 36.5% | 12.8% | 146.68 µg/mL (≈ 388 µM) | 0 mm | 0 mm | 75.3% | Activity [20]: 5.3% |
| COc1ccc(C2CC(c3ccc(C)cc3)=Cc3n[nH]c(O)c32)cc1OC (stereo unspecified) | 80.3% | 62.6% | 0 mm | 91.7% | 91.4% | 861 µg/mL (≈ 2380 µM) | 0 mm | 0 mm | 15% | 78.5% | 91% | 0 mm | 939 µg/mL (≈ 2590 µM) | 0 mm | 81.8% | 62.6% | 33.12 µg/mL (≈ 91.4 µM) | 0 mm | 0 mm | 91.6% | Activity [20]: 25.9% |
| COc1cc(C2CC(c3ccc(C)cc3)=Cc3n[nH]c(O)c32)cc(OC)c1OC (stereo unspecified) | 89.9% | 56.9% | 0 mm | 90.3% | 91.8% | 738 µg/mL (≈ 1880 µM) | 0 mm | 0 mm | 15% | 79.3% | 90.6% | 0 mm | 1170 µg/mL (≈ 2990 µM) | 0 mm | 90.8% | 56.9% | 29.7 µg/mL (≈ 75.7 µM) | 0 mm | 0 mm | 90.2% | Activity [20]: 26.4% |
